Measured values from paper PMC6740333 (Bioconjugate chemistry, 2018).
Like-named read-outs stand apart in the source and are kept apart here.

Tests used:
HepaRG cells = test: Cell viability assay; type: cell-based, human
How it was run: (§1)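 HepaRG, MDCK (canine kidney) or LLC-PK1 (pig kidney) cells were grown at 37°C, 5% CO2 in RPMI 1640 with 10% FBS, 1% glutamine and 1% penicillin–streptomycin. Cells were exposed for 24 h at 37°C to serial dilutions of sulfobetaine surfactant in medium (final-volume concentrations). MTT (0.5%) was added for 4 h, formazan was dissolved in DMSO 16 h in the dark, and A590 was read against medium-only controls. Triplicate.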

[1] = Dispersion stability of surfactant-stabilized GNRs at high ionic strength; type: physicochemical; conditions: 1 M NaCl
How it was run: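 Citrate-stabilized gold nanorods were centrifuged and redispersed twice in 0.1 M NaCl containing millimolar zwitterionic sulfobetaine surfactant. Ionic strength was then raised with brine to 0.5 or 1.0 M. Dispersion stability was followed as retention of optical density, measured by absorbance spectrophotometry, after one day and one week.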

MDCK cells = test: Cell viability assay; type: cell-based, canine; conditions: read-out: Cell viability IC50, MTT, mean of triplicate
How it was run: as §1

SKOV-3 cells = test: Cell viability assay; type: cell-based; conditions: Homo sapiens, SK-OV-3, 24 h, read-out: Cell viability IC50
How it was run: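 SKOV-3 cells in folate-free RPMI 1640 (10% FBS, 1% penicillin–streptomycin) were seeded at 5,000 cells/100 μL and preincubated 24 h at 37°C, 5% CO2. Serial dilutions in medium (final-volume concentrations) were added for 24 h at 37°C. MTT (0.5%) was then added for 4 h, followed by DMSO solubilization 16 h at 25°C in the dark. A590 was normalized to medium-only cells. Triplicate.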

LLC-PK1 cells = test: Cell viability assay; type: cell-based, pig; conditions: read-out: Cell viability IC50; LLC-PK1, MTT, mean of triplicate
How it was run: as §1

[2] = read-out: Cell viability IC50, MTT, mean of triplicate

SMILES	IC50 (HepaRG cells; [2]) [µM]	retention of optical density of stabilized GNRs ([1]; after one day)	retention of optical density of stabilized GNRs ([1]; after one week) [%]	IC50 (MDCK cells) [µM]	IC50 (HepaRG cells; Homo sapiens, read-out: Cell viability IC50) [µM]	IC50 (SKOV-3 cells) [µM]	IC50 (LLC-PK1 cells) [µM]
CCCCCCCCCCCCCCCC(=O)NCCC[N+](C)(C)CCCS(=O)(=O)[O-] [ASB-16]	58	over 90%	80	81			
CCCCCCCCCCCCCCCC[N+](C)(C)C [CTAB, cetyltrimethylammonium bromide]					8	8	
CCCCCCCC/C=C\CCCCCCCC[N+](C)(C)CCCS(=O)(=O)[O-] [OSB, oleylsulfobetaine]	32	over 90%	80	42			62
CCCCCCCCCCCCCCCCCC[N+](C)(C)CCCS(=O)(=O)[O-] [C18-SB, 3-(N,N-dimethyloctadecylammonio)sulfopropyl betaine]	52	over 90%	80	56			
CCCCCCCCCCCCCC(=O)NCCC[N+](C)(C)CCCS(=O)(=O)[O-] [ASB-14]	105	over 90%	80	120			
